Source: PubChem
In the library only some 4.6% were active in any assay of this set; here they are far more common.
OX1R antag-1 – antagonists of human orexin 1 receptor (OX1R); inhibition, % at 6.6 µM; OX1R-expressing cells, FRET antagonist read-out; 330,000 tested, 1.8% active; in the data active = inhibition mostly above about 38%, no sharp cut-off; inactive = mostly below about 40%;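 note: 0% = agonist challenge alone and 100% = reference antagonist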
TAAR1 agonist – human TAAR1 agonists, primary screen, Fluo-8 calcium fluorescence, CHO RD-HGA16 cells. vehicle wells 0%, saturating PEA agonist 100%. activation, % at 3 µM. 360,000 tested, 0.99% active;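 active = activation above the mean activation of all test compounds in the run plus 3 SD, cut at about 38% in these data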
Target sequence (Q96RJ0 whole entry, looked up): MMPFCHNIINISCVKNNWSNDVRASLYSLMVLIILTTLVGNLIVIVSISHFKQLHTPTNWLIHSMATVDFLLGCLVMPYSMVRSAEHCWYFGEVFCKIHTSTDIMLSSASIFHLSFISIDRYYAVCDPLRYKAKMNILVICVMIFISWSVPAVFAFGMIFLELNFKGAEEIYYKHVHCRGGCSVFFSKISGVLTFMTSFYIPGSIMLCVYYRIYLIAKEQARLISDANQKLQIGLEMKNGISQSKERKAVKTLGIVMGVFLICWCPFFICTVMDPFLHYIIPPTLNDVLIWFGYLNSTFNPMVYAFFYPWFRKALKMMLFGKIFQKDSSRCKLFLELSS
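Assay system – CHO-derived RD-HGA16 cells with stable Gα16 and human TAAR1 · Compound dosing – one-point dosing at 3 µM (nominal) · Incubation – 17-24 h seeding, 75 min 37 °C dye, 30 min RT · Measured by – kinetic Fluo-8 calcium fluorescence · Control set – DMSO vehicle as 0%, PEA at EC100 as 100% · Repeats – single well for each compound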
TAAR1 antagonist – human TAAR1 antagonists, primary screen, Fluo-8 calcium fluorescence, CHO RD-HGA16 cells; 360,000 tested, 1.5% active; Trace amine-associated receptor 1 (Homo sapiens), Q96RJ0; antagonist; inhibition, % at 3 µM; AID 624466, 2012;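 active = inhibition above a per-plate cutoff, the mean inhibition of test compounds on that plate plus 3 SD, cut at about 49% in these data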;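 note: 0% = DMSO plus EC80 beta-PEA response and 100% = DMSO alone without agonist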
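Assay system: CHO-derived RD-HGA16 cells stably expressing human TAAR1 plus Gα16. Timing: 140 s kinetic read after compound, 140 s after agonist. Technique: kinetic Fluo-8 calcium fluorescence measurement. Measure: % inhibition of agonist calcium response.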
GPR7 antag – GPR7 receptor antagonists, primary screen, cell-based, fluorescence, single concentration; Neuropeptides B/W receptor type 1 (Homo sapiens), P48145; GPR7-expressing cells, fluorescence antagonist assay; inhibition, % at 4.4 µM; 290,000 tested, 1.1% active; AID 1861, 2009; in the data active = inhibition above about 16%, passing the limit was not always enough;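 note: cells stimulated with the agonist NPW; 0% = agonist with vehicle and 100% = vehicle without agonist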
Target sequence (P48145 whole entry, looked up): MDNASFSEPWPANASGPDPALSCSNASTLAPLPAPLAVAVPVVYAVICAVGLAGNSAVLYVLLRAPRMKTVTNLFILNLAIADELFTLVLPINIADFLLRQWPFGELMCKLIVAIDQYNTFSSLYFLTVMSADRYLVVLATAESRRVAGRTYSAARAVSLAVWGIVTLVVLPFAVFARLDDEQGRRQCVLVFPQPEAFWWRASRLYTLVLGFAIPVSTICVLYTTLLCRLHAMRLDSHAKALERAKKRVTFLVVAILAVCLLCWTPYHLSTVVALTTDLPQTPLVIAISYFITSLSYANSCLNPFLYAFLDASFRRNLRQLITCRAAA
CHO parental Ca – ATP-evoked calcium signal inhibitors, parental CHO, primary screen, counter-screen for OX1R antagonist project, cell-based, fluorescence, Fluo-8 calcium dye; parental CHO-K1, ATP-induced calcium, Fluo-8 fluorescence; inhibition, % at 5.6 µM; 330,000 tested, 0.63% active; AID 463079, 2010;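 active = inhibition above that plate's mean sample inhibition plus 3 SD, cut at about 26% in these data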;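 note: 0% = ATP-challenged DMSO wells and 100% = DMSO wells without ATP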
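Test system: untransfected parental CHO cell line. Compound: one dose, 5.6 µM nominal. Detection: intracellular calcium via Fluo-8 no-wash fluorescent dye. Measure: % inhibition. Benchmarks: ATP-challenged DMSO wells low, unchallenged DMSO wells high.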
OX1R antag-2 – OX1R (HCRTR1) antagonists, primary screen, fluorescence, CHO/OX1R cells, Fluo-8 calcium, orexin A | Orexin/Hypocretin receptor type 1 (Homo sapiens), O43613 | Fluo-8 calcium fluorescence | inhibition, % at 5 µM | 330,000 tested, 0.43% active;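 active = inhibition above its plate's threshold, mean inhibition of all tested compounds on the plate plus 3 SD, cut at about 37% in these data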;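 note: 0% = orexin A challenge wells and 100% = SB-334867-A antagonist wells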
TAAR1 ag confirm – human TAAR1 agonists, retest of hits, confirmation, Fluo-8 calcium fluorescence, CHO RD-HGA16 cells; activation, % at 3 µM; scaled: DMSO 0%, maximal phenethylamine 100%; AID 651783, 2012; shares compounds with TAAR1 agonist; 2,400 tested, 82% active;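 active = activation above a cutoff set at the run's mean compound activation plus 3 SD, cut at about 39% in these data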
Ga16 nonsel ag – nonselective calcium mobilization agonists, CHO-Ga16 cells, counter-screen for hTAAR1 agonist project, cell-based, fluorescence, CHO-Ga16 parental line. shares compounds with TAAR1 agonist. 2,400 tested, 50% active. activation, % at 3 µM. Fluo-8 calcium fluorescence; normalized to maximal ATP response, DMSO zero;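 active = activation above the run cutoff, the mean activation over all tested wells plus 3 SD, cut at about 12% in these data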;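 note: 0% = DMSO wells and 100% = maximal ATP response on the peak over basal ratio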
TAAR1 desens – TAAR1 desensitization by agonist hits, confirmation, counter-screen for TAAR1 agonist project, cell-based, fluorescence, tachyphylaxis; shares compounds with TAAR1 agonist; CHO RD-HGA16 hTAAR1, Fluo-8 calcium, beta-PEA response inhibition; 2,400 tested, 46% active; AID 651951, 2012; inhibition, % at 3 µM;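 active = inhibition above the run cutoff, the mean inhibition of all test compounds plus 3 SD, cut at about 49% in these data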;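 note: beta-PEA stimulus applied at its EC80; loss of beta-PEA calcium signal after compound pretreatment read as receptor desensitization; 0% = DMSO with beta-PEA at EC80 and 100% = DMSO alone without agonist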
Ga16 nonsel ant – inhibition of ATP-evoked calcium response in CHO-Ga16 cells, counter-screen for TAAR1 agonist project, cell-based, fluorescence; shares compounds with TAAR1 agonist; CHO-Ga16 ATP-induced calcium, Fluo-8 fluorescence; inhibition, % at 3 µM; 2,400 tested, 39% active;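 active = inhibition above the plate's mean compound inhibition plus 3 SD, computed per plate, cut at about 22% in these data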;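 note: 0% = EC80 ATP with DMSO and 100% = DMSO wells without ATP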
* hit, by the source's call; x = not tested or not shown.

SMILES | OX1R antag-1 | TAAR1 agonist | TAAR1 antagonist | GPR7 antag | CHO parental Ca | OX1R antag-2 | TAAR1 ag confirm | Ga16 nonsel ag | TAAR1 desens | Ga16 nonsel ant
CCCc1cnc(Nc2nc(C(N)Cc3ccc(OC)cc3)cs2)nc1 (centres undefined) | x | 48* | 16 | x | x | x | 47* | 18* | 10 | 13
O=c1[nH]c(CSc2ncn[nH]2)nc2ccccc12 | 3 | 42* | -23 | -10 | -3 | 2 | 37 | 2 | 16 | 6
O=C(NCCc1ccccc1)c1ccc(NC(=O)c2cccnc2)cc1 | x | 11 | -4 | -13 | x | x | x | x | x | x
O=C(NCCc1ccccc1)c1ccc2c(c1)OCCCO2 | 35 | 46* | -1 | -4 | 2 | -12 | 60* | 0 | 11 | 2
Cn1cc(CNCCN2CCCCC2=O)c(-c2cccc(Cl)c2)n1 | 8 | 1 | 8 | -8 | -17 | -10 | x | x | x | x
O=C(COc1cccc(NC(=O)c2cccs2)c1)c1ccc(F)cc1 | 16 | 13 | 13 | -2 | -12 | -25 | x | x | x | x
O=C(CNS(=O)(=O)c1ccccc1)OCC(=O)c1ccc(Br)cc1 | 10 | 6 | -12 | -9 | 4 | 7 | x | x | x | x
Cc1ccc(OCc2cc(C(=O)NCc3cn4ccccc4n3)no2)cc1C | 23 | 7 | -3 | -9 | -24 | -24 | x | x | x | x
O=C(O)C1CCCCC1C(=O)NCCCCc1ccccc1 (centres undefined) | 12 | 45* | 11 | 4 | -17 | -17 | 56* | 5 | -4 | 1
Cc1nc2ccc(C(=O)NC(C)(C)C)cn2c1N(C)C(=O)CCc1ccccc1 | x | 1 | -6 | x | x | x | x | x | x | x
O=C1CCCc2c1cc(C(=O)O)c(=O)n2-c1ccccc1 | 12 | 2 | 4 | -3 | 8 | -11 | x | x | x | x
CC(Oc1cccc(Br)c1)C(=O)NNC(=O)CCNC(=O)c1ccccc1Cl (centres undefined) | 1 | 8 | 10 | x | -9 | -25 | x | x | x | x
Cn1c(NCc2ccccc2F)nc2cc(-c3ccsc3)sc2c1=O | x | 2 | 2 | x | x | x | x | x | x | x
CC1=NN(/C(=N\c2nnc(C)s2)Nc2ccccc2)[C@H](c2cccc3ccccc23)S1 | 15 | 70* | -6 | 3 | -15 | -28 | 47* | 2 | 0 | 11
S=C(Nc1cc(Cl)cc(Cl)c1)NC1CCN(Cc2ccccc2)CC1 | x | 64* | 20 | 13 | x | x | 58* | 32* | 53* | 46*
N/C(Cc1cccc2ccccc12)=N\OC(=O)c1ccc2c(c1)OCO2 | 18 | 74* | 49* | -12 | -10 | -13 | 16 | 1 | 7 | 10
CCCCOc1ccc(N2C(=O)CC(N(CCc3ccccc3)C(=O)/C=C/C(=O)O)C2=O)cc1 (centres undefined) | 8 | 67* | 1 | -8 | -11 | -21 | 78* | 2 | 31 | 0
COc1ccc(S(=O)(=O)NC2CCCCC2)cc1-n1cnnn1 | 15 | -1 | 2 | -7 | -12 | -33 | x | x | x | x
CC(CNC(=O)c1ccccc1Cl)c1ccccc1 (centres undefined) | 8 | 3 | -6 | -9 | -2 | -19 | x | x | x | x
O=C(NCc1ccccc1)C(c1cccc2ccccc12)n1c(=O)c(-c2cc3ccccc3[nH]2)nc2ccccc21 (centres undefined) | x | 1 | -15 | x | x | x | x | x | x | x
Cc1ccc2c(c1)n([O-])c1c([n+]2=O)CCCC1 | 29 | 1 | -3 | -14 | -1 | -9 | x | x | x | x
O=C(c1ccco1)N1CCN(Cc2nnc(-c3ccccc3)o2)CC1 | 13 | 0 | -23 | -15 | 2 | -4 | x | x | x | x
CC(=O)N1N=C(c2ccc(C)c([N+](=O)[O-])c2)OC1(C)C | 4 | -1 | -23 | -2 | -2 | -11 | x | x | x | x
Cc1nnsc1Sc1cccc(C(F)(F)F)c1 | 1 | x | x | 1 | 10 | 0 | x | x | x | x
NS(=O)(=O)c1ccc(N=Nc2ccc(O)c3ncccc23)cc1 | 3 | 1 | -11 | -3 | -3 | -15 | x | x | x | x
SMILES | OX1R antag-1 | TAAR1 agonist | TAAR1 antagonist | GPR7 antag | CHO parental Ca | OX1R antag-2 | TAAR1 ag confirm | Ga16 nonsel ag | TAAR1 desens | Ga16 nonsel ant
COc1cc(CCC(=O)OCc2nnc(-c3ccccc3)o2)cc(OC)c1OC | 13 | 8 | -7 | -9 | -26 | -20 | x | x | x | x
COC(=O)c1ccc(CNC(=O)COC(=O)c2cc(Cl)ccc2O)cc1 | 1 | 62* | 70* | x | -25 | -13 | 21 | 5 | 19 | 17
COC(=O)c1c(N)sc(C(=O)NCCc2ccccc2)c1C | x | 101* | 74* | -2 | x | x | 86* | 4 | 89* | 22*
O=c1oc2c(O)cccc2cc1-c1nc2ccccc2[nH]1 | x | 83* | 9 | -9 | x | x | 93* | 90* | 46 | 29*
O=C(Oc1ccc(C(=S)N2CCOCC2)cc1)c1ccc(Br)cc1 | 4 | 1 | -3 | 0 | -3 | -8 | x | x | x | x
N#Cc1ccccc1Sc1ccccc1N | 19 | x | x | -15 | -5 | -11 | x | x | x | x
CC(CCc1ccccc1)NC(=O)C(=O)NCCc1ccccc1 (centres undefined) | 23 | 49* | 8 | 3 | -13 | -14 | 88* | 21* | 36 | 17
Cc1noc(-c2ccc(Cl)cc2)c1C(=O)O/N=C(\N)c1ccc(C(C)(C)C)cc1 | 11 | 3 | -10 | -12 | -11 | -12 | x | x | x | x
